Assay results published in ChEMBL document CHEMBL3085721, “Nonhydrolyzable ATP analogues as selective inhibitors of human NPP1: a combined computational/experimental study” (J Med Chem, 2013).

Tests used:
[1] = biological target: T1, Ectonucleoside triphosphate diphosphohydrolase 8 (Homo sapiens) (UniProt Q5MY95); assay: Inhibition of human NTPDase8 assessed as amount of inorganic phosphate released using ATP as the substrate preincubated at 100 uM for 3 mins before substrate addition after 15 mins by malachite green reagent method
T1 sequence (whole entry): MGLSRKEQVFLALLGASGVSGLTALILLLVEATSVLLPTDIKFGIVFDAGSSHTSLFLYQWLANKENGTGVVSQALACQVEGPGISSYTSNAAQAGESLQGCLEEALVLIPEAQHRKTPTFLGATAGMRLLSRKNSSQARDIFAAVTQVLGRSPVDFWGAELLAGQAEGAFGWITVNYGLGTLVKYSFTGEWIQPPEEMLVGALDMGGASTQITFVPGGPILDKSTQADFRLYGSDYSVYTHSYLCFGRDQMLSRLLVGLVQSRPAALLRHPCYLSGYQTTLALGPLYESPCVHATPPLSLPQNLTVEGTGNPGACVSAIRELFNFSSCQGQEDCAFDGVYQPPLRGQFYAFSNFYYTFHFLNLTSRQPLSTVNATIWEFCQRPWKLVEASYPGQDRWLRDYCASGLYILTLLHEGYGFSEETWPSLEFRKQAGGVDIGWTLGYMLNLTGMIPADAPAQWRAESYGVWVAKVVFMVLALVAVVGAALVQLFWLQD
Summary of the method: (§1)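 Crude extracts of COS-7 cells transiently transfected with human NTPDase1, -2, -3 or -8, preincubated 3 min at 37 °C in Tris-Ringer medium pH 7.4 with analogue (final 100 μM). Started with 100 μM ATP, stopped after 15 min with malachite green; released Pi read at 630 nm. ATP alone set as 100%. Mean ± SD of 3−6 experiments in triplicate.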

[2] = biological target: T2, Ectonucleotide pyrophosphatase/phosphodiesterase family member 1 (Homo sapiens) (UniProt P22413); assay: Inhibition of human NPP1 expressed in COS7 cells assessed as production of p-nitrophenol using pnp-TMP as the substrate preincubated at 100 uM for 3 mins before substrate addition measured after 15 mins […]; format: cell-based; conditions: COS-7
T2 sequence (whole entry): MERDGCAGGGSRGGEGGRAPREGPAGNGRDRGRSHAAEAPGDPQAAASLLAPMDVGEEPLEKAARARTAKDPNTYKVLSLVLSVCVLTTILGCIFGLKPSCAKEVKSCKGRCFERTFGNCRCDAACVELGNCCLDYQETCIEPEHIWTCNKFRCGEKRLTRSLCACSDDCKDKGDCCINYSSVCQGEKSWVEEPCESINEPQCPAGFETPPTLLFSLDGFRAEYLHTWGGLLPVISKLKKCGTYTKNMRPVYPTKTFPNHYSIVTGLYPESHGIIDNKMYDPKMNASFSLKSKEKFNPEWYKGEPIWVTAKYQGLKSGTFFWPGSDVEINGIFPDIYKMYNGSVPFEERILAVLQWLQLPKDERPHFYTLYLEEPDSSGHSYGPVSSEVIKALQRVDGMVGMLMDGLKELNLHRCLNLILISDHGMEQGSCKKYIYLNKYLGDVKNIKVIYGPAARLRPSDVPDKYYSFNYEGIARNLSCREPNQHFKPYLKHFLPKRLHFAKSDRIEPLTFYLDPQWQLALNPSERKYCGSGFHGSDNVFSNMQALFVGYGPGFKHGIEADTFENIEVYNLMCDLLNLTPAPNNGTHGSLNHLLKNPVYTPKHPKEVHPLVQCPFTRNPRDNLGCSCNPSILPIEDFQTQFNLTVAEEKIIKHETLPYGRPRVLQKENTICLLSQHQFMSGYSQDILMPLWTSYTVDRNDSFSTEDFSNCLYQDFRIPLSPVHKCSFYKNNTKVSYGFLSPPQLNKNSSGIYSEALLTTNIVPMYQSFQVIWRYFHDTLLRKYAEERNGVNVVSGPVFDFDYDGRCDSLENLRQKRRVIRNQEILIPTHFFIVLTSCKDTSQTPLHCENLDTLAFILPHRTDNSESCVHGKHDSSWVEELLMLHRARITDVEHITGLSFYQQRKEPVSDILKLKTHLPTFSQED
Summary of the method: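 Crude extracts of COS-7 cells transiently transfected with human NPP1 or NPP3, preincubated 3 min at 37 °C in 1 mM CaCl2, 140 mM NaCl, 5 mM KCl, 50 mM Tris pH 8.5 with analogue at 100 μM. Reaction started with 100 μM pnp-TMP; p-nitrophenol at 410 nm after 15 min. Activity without analogue set as 100%. Mean ± SD of 3−6 experiments in triplicate.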

[3] = biological target: T3, Ectonucleoside triphosphate diphosphohydrolase 2 (Homo sapiens) (UniProt Q9Y5L3); assay: Inhibition of human NTPDase2 assessed as amount of inorganic phosphate released using ATP as the substrate preincubated at 100 uM for 3 mins before substrate addition after 15 mins by malachite green reagent method; summary of the method: as §1
T3 sequence (whole entry): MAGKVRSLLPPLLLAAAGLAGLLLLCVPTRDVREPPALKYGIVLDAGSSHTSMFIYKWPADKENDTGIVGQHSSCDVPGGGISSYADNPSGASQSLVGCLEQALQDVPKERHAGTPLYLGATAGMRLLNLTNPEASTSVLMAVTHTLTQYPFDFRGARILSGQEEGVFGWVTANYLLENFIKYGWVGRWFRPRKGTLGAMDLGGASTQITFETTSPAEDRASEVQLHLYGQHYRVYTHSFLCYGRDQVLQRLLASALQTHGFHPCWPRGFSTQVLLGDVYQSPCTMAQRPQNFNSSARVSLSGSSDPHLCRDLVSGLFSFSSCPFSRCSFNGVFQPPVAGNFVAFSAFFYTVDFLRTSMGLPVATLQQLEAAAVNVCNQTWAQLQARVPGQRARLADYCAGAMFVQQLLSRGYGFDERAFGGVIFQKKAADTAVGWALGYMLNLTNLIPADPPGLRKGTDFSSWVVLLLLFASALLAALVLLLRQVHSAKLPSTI

[4] = biological target: T4, Ectonucleotide pyrophosphatase/phosphodiesterase family member 1 (Homo sapiens, UniProt P22413); assay: Mixed type inhibition of human NPP1 expressed in COS7 cells assessed as production of p-nitrophenol using pnp-TMP as the substrate preincubated for 3 mins before substrate addition measured after 15 mins by Dixon/Cornish Bowden method; format: cell-based, COS-7; conditions: read-out: Ki(app)
T4 sequence (P22413 whole entry): T2 sequence (whole entry)
Summary of the method: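 Crude protein extract from COS-7 cells transiently transfected with human NPP1 (sonicated, debris cleared at 300g), preincubated 3 min at 37 °C with inhibitor (0, 25, 50, 100 μM) in 1 mM CaCl2, 140 mM NaCl, 5 mM KCl, 50 mM Tris pH 8.5. pnp-TMP (25, 50, 100 μM) added; p-nitrophenol read at 410 nm after 15 min. Ki,app and inhibition type from Dixon and Cornish-Bowden plots, three independent experiments.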

[5] = biological target: T2, Ectonucleotide pyrophosphatase/phosphodiesterase family member 1 (Homo sapiens); assay: Inhibition of NPP1 in human HTB-85 cells assessed as production of p-nitrophenol using pnp-TMP at 100 uM measured after 20 mins by spectrophotometry; format: cell-based
Summary of the method: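 Intact osteocarcinoma HTB85 (SaOS-2) cells in 24-well plates, 0.5 mL incubation mixture, analogue and pnp-TMP each at 100 μM. After 20 min an aliquot was read for p-nitrophenol at 410 nm. Substrate alone set as 100%. Mean ± SD of three experiments in triplicate.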

Row | SMILES | inhibition [1] [%] | inhibition [2] [%] | inhibition [3] [%] | Ki [4] [µM] | inhibition [5] [%]
1 | B[P@@](=O)(OC[C@H]1O[C@@H](n2cnc3c(N)nc(SC)nc32)[C@H](O)[C@@H]1O)OP(=O)(O)C(F)(F)P(=O)(O)O | 30 | 90 | 50 |  | 
2 | B[P@@](=O)(OC[C@H]1O[C@@H](n2cnc3c(N)ncnc32)[C@H](O)[C@@H]1O)OP(=O)(O)CP(=O)(O)O | < 18 | 90 | < 18 | 0.5 | 90
3 | B[P@](=O)(OC[C@H]1O[C@@H](n2cnc3c(N)nc(SC)nc32)[C@H](O)[C@@H]1O)OP(=O)(O)CP(=O)(O)O | < 18 | 80 | < 18 | 56 | 90

Continued, values first:

Row | inhibition [1] [%] | inhibition [2] [%] | inhibition [3] [%] | Ki [4] [µM] | inhibition [5] [%] | SMILES
4 | < 18 | 90 | < 18 | 26 | 41 | CSc1nc(N)c2ncn([C@@H]3O[C@H](COP(=O)(O)C(F)(F)P(=O)(O)O)[C@@H](O)[C@H]3O)c2n1
5 | < 18 | 80 | < 18 | 7 | 41 | B[P@](=O)(OC[C@H]1O[C@@H](n2cnc3c(N)ncnc32)[C@H](O)[C@@H]1O)OP(=O)(O)CP(=O)(O)O
